Results from ChEMBL document CHEMBL1148274, “Bile acid amides derived from chiral amino alcohols: novel antimicrobials and antifungals” (Bioorg Med Chem Lett, 2004).
Values after ≈ are worked out from the molar mass of the structure shown.

Legend:
Aspergillus niger = experiment: Antifungal activity against Aspergillus niger was determined by twofold Micro-broth dilution assay; format: functional, organism-based
How it was run: (§1)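 Fungal strains tested by two-fold serial broth microdilution in microtitre plates. Cells diluted in phosphate-buffered saline to 10^6 cfu/mL and inoculated at a final 10^3 cells per 150 µL medium. Medium/inoculum and solvent controls were included. Incubation at 28 °C, then OD read at 600 nm. IC50 is the concentration at which growth is 50% of the control inoculum.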

Aspergillus flavus = experiment: Antifungal activity against Aspergillus flavus was determined by twofold Micro-broth dilution assay; format: functional, organism-based; how it was run: as §1
Candida albicans = experiment: Antifungal activity against Candida albicans was determined by twofold Micro-broth dilution assay; format: functional, organism-based; how it was run: as §1
Nannizzia gypsea [1] = experiment: Antifungal activity against Microsporum gypseum was determined by twofold Micro-broth dilution assay; format: functional, organism-based; how it was run: as §1
Sporothrix schenckii [2] = experiment: Antifungal activity against Sporothrix schenck ii was determined by twofold Micro-broth dilution assay; format: functional, organism-based; how it was run: as §1
Trichophyton rubrum = experiment: Antifungal activity against Trichophyton rubrum was determined by twofold Micro-broth dilution assay; format: functional, organism-based; how it was run: as §1
Cryptococcus neoformans = experiment: Antifungal activity against Cryptococcus neoformans was determined by twofold Micro-broth dilution assay; format: functional, organism-based; how it was run: as §1
Enterococcus faecalis = experiment: Antibacterial activity against gram positive bacteria Enterococcus faecalis was determined by twofold Micro-broth dilution assay; format: functional, organism-based
How it was run: (§2)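 Broth microdilution with two-fold serial dilutions of compound added to pre-inoculated microtitre plates. Inoculum diluted in phosphate-buffered saline to 10^6 cfu/mL, then plated at a final 10^3 cells per 150 µL medium. Controls were medium plus inoculum and a solvent control at the highest-concentration solvent level. Plates incubated at 37 °C and read by OD at 600 nm. IC50 is the concentration giving 50% of control-inoculum growth.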

Escherichia coli = experiment: Antibacterial activity against gram negative bacteria Escherichia coli was determined by twofold Micro-broth dilution assay; format: functional, organism-based; how it was run: as §2
Klebsiella aerogenes = experiment: Antibacterial activity against gram negative bacteria Enterobacter aerogens was determined by twofold Micro-broth dilution assay; format: functional, organism-based; how it was run: as §2
Histoplasma capsulatum = experiment: Antifungal activity against Histoplasma capsulatum was determined by twofold Micro-broth dilution assay; format: functional, organism-based
How it was run: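 Fungal broth microdilution. Cells were diluted to 10^6 cfu/mL in phosphate-buffered saline and seeded at a final 10^3 cells per well. Two-fold serial compound dilutions were added. Plates carried inoculum-only and solvent controls, the solvent matched to the highest concentration. After incubation at 28 °C, OD was read at 600 nm. IC50 is the concentration where growth is 50% of control.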

Salmonella typhimurium = experiment: Antibacterial activity against gram negative bacteria Salmonella Typhimurium was determined by twofold Micro-broth dilution assay; format: functional, organism-based, Salmonella enterica subsp. enterica serovar Typhimurium; settings: Salmonella enterica; how it was run: as §2
Salmonella typhi = experiment: Antibacterial activity against gram negative bacteria Salmonella typhi was determined by twofold Micro-broth dilution assay; format: functional, organism-based, Salmonella enterica subsp. enterica serovar Typhi; settings: Salmonella enterica
Staphylococcus aureus = experiment: Antibacterial activity against gram positive bacteria Staphylococcus aureus was determined by twofold Micro-broth dilution assay; format: functional, organism-based; how it was run: as §2
Shigella flexneri = experiment: Antibacterial activity against gram negative bacteria Shigella flexenerii was determined by twofold Micro-broth dilution assay; format: functional, organism-based; how it was run: as §2
Streptococcus mutans = experiment: Antibacterial activity against gram positive bacteria Streptococcus mutans was determined by twofold Micro-broth dilution assay; format: functional, organism-based; how it was run: as §2
[3] = tested on: Staphylococcus epidermidis; experiment: Antibacterial activity against gram positive bacteria Staphylococcus epidermidis was determined by twofold Micro-broth dilution assay; format: functional, organism-based; how it was run: as §2
Nannizzia gypsea [4] = experiment: Antifungal activity against Microsporum gypseum was determined by twofold Micro-broth dilution assay; No data; format: functional, organism-based; how it was run: as §1
Sporothrix schenckii [5] = experiment: Antifungal activity against Sporothrix schenck ii was determined by twofold Micro-broth dilution assay; No data; format: functional, organism-based; how it was run: as §1
[6] = Aspergillus niger, read-out: IC50
[7] = Aspergillus flavus, read-out: IC50
[8] = Candida albicans, read-out: IC50
[9] = Nannizzia gypsea, read-out: IC50
[10] = Sporothrix schenckii, read-out: IC50
[11] = Trichophyton rubrum, read-out: IC50

| Molecule | IC50 (Aspergillus niger; [6]) | IC50 (Aspergillus flavus; [7]) | IC50 (Candida albicans; [8]) | IC50 (Cryptococcus neoformans) | IC50 (Enterococcus faecalis) | IC50 (Escherichia coli) | IC50 (Klebsiella aerogenes) | IC50 (Histoplasma capsulatum) | IC50 (Nannizzia gypsea [1]; [9]) | IC50 (Salmonella typhimurium) | IC50 (Salmonella typhi) | IC50 (Staphylococcus aureus) | IC50 (Shigella flexneri) | IC50 (Sporothrix schenckii [2]; [10]) | IC50 (Streptococcus mutans) | IC50 (Trichophyton rubrum; [11]) | IC50 [3] | further results |
| --- | --- | --- | --- | --- | --- | --- | --- | --- | --- | --- | --- | --- | --- | --- | --- | --- | --- | --- |
| NYSTATIN |  |  |  |  |  |  |  |  |  |  |  |  |  |  |  |  |  | IC50 (Aspergillus niger): 2.5 µg/mL; IC50 (Aspergillus flavus): 2.5 µg/mL; IC50 (Candida albicans): 0.25 µg/mL; IC50 (Nannizzia gypsea [1]): 3.125 µg/mL; IC50 (Sporothrix schenckii [2]): 3.125 µg/mL; IC50 (Trichophyton rubrum): 2.5 µg/mL |
| C[C@H](CCC(=O)N[C@H](CO)[C@H](O)c1ccccc1)[C@H]1CC[C@H]2[C@@H]3CC[C@@H]4C[C@H](O)CC[C@]4(C)[C@H]3C[C@H](O)[C@]12C | > 250 µg/mL | > 250 µg/mL | > 250 µg/mL | > 250 µg/mL | 60 µg/mL (≈ 111 µM) | > 250 µg/mL | > 250 µg/mL | > 250 µg/mL | > 250 µg/mL | > 250 µg/mL | > 250 µg/mL | 40 µg/mL (≈ 73.8 µM) | > 250 µg/mL | > 250 µg/mL | 25 µg/mL (≈ 46.1 µM) | > 250 µg/mL | 40 µg/mL (≈ 73.8 µM) |  |
| C[C@H](CCC(=O)N[C@H](CO)[C@H](O)c1ccc([N+](=O)[O-])cc1)[C@H]1CC[C@H]2[C@@H]3CC[C@@H]4C[C@H](O)CC[C@]4(C)[C@H]3C[C@H](O)[C@]12C | > 250 µg/mL | > 250 µg/mL | > 250 µg/mL | > 250 µg/mL | 15 µg/mL (≈ 25.6 µM) | > 250 µg/mL | > 250 µg/mL | > 250 µg/mL | > 250 µg/mL | > 250 µg/mL | > 250 µg/mL | 7.5 µg/mL (≈ 12.8 µM) | > 250 µg/mL | > 250 µg/mL | 4 µg/mL (≈ 6.82 µM) | > 250 µg/mL | 7.5 µg/mL (≈ 12.8 µM) |  |
| C[C@@H]1[C@H](O)[C@@H](C)/C=C/C=C/C=C/C=C/C=C/C=C/C=C/[C@H](O[C@@H]2O[C@H](C)[C@@H](O)[C@H](N)[C@@H]2O)C[C@@H]2O[C@](O)(C[C@@H](O)C[C@@H](O)[C@H](O)CC[C@@H](O)C[C@@H](O)CC(=O)O[C@H]1C)C[C@H](O)[C@H]2C(=O)O [AMPHOTERICIN B] | 2.5 µg/mL (≈ 2.71 µM) | 5 µg/mL (≈ 5.41 µM) | 0.0625 µg/mL (≈ 0.0676 µM) |  |  |  |  |  |  |  |  |  |  |  |  | 2.5 µg/mL (≈ 2.71 µM) |  | IC50 (Nannizzia gypsea [4]): 2.5 µg/mL (≈ 2.71 µM); IC50 (Sporothrix schenckii [5]): 5 µg/mL (≈ 5.41 µM) |
| CN[C@@H]1[C@H](O[C@H]2[C@H](O[C@H]3[C@H](O)[C@@H](O)[C@H](N=C(N)N)[C@@H](O)[C@@H]3N=C(N)N)O[C@@H](C)[C@]2(O)C=O)O[C@@H](CO)[C@H](O)[C@H]1O [STREPTOMYCIN] |  |  |  |  | 1.25 µg/mL (≈ 2.15 µM) | 1.25 µg/mL (≈ 2.15 µM) | 1.25 µg/mL (≈ 2.15 µM) |  |  | 1.25 µg/mL (≈ 2.15 µM) |  | 0.3 µg/mL (≈ 0.516 µM) | 1.25 µg/mL (≈ 2.15 µM) |  | 0.12 µg/mL (≈ 0.206 µM) |  | 0.12 µg/mL (≈ 0.206 µM) |  |
| C[C@H](CCC(=O)N[C@@H](CO)[C@@H](O)c1ccc([N+](=O)[O-])cc1)[C@H]1CC[C@H]2[C@@H]3CC[C@@H]4C[C@H](O)CC[C@]4(C)[C@H]3C[C@H](O)[C@]12C | > 250 µg/mL | > 250 µg/mL | > 250 µg/mL | > 250 µg/mL | 10 µg/mL (≈ 17 µM) | > 250 µg/mL | > 250 µg/mL | > 250 µg/mL | > 250 µg/mL | > 250 µg/mL | > 250 µg/mL | > 250 µg/mL | > 250 µg/mL | > 250 µg/mL | 30 µg/mL (≈ 51.1 µM) | > 250 µg/mL | > 250 µg/mL |  |
